Experimental data collected from several papers.
Compare with care: the assays were run in different laboratories.
Organism: Escherichia coli
Effect on: microbial growth

SMILES | method | cells | strain | time | pH | MIC
CC(C)Oc1c(NC(=O)c2ccc(NC(=O)[C@H](CC(N)=O)NC(=O)c3ccc(NC(=O)Cc4ccc(C#N)cc4)cc3)cc2)ccc(C(=O)Nc2ccc(C(=O)O)cc2)c1O | – | – | DSM1116 | – | – | 1 µg/mL
COc1c(C)c(OC(C)=O)c(C)c(O)c1C(=O)/C=C/c1ccccc1 | broth dilution | – | ATCC25922 | – | – | 5000 µg/mL
CCCCCCC#Cc1cncc(-c2nnc(SCc3ccc(Cl)cc3)n2C2CC2)c1 | – | – | – | – | – | ≥ 20 µg/mL
N=C(N)c1ccc(OCc2cc(Br)cc(COc3ccc(C(=N)N)cc3)c2)cc1 | – | – | BW25113 | – | – | > 100 µg/mL
Cc1ccc(C)n1-c1ccc(-c2n[nH]c(=S)[nH]2)cc1 | broth dilution | – | ATCC10536 | 18 h | – | 8 µg/mL
Clc1ccc(-c2nc3ccccc3[nH]2)cc1Cl | broth dilution | – | ATCC25922 | – | – | 32 µg/mL
N=C(N)c1cccc(OCc2cccc(COc3cccc(C(=N)N)c3)c2)c1 | broth dilution | – | BW25113 | – | – | > 200 µg/mL
CCCCCCC/C=C/C(=O)N1C(=O)/C(=C(/C)O)C(=O)C1Cc1ccc(O)cc1 (stereo not drawn) | – | K12 | K12 | – | – | > 200 µg/mL
CC(C)Oc1c(NC(=O)c2ccc(NC(=O)[C@H](CC(N)=O)NC(=O)c3ccc(NC(=O)c4ccc(C#N)c(Cl)c4)cc3)cc2)ccc(C(=O)Nc2ccc(C(=O)O)cc2)c1O | – | – | DSM1116 | – | – | < 0.03 µg/mL
Fc1ccc(NCc2ccc(Oc3ccccn3)cc2)cc1 | – | – | – | – | – | > 12.5 µg/mL
N=C(N)c1ccc(OCc2ccc(-c3ccccc3)cc2COc2ccc(C(=N)N)cc2)cc1 | broth dilution | – | W3110 | – | – | > 200 µg/mL
Cc1ccc(C)n1-c1ccc(-c2nnco2)cc1 | broth dilution | – | ATCC10536 | 18 h | – | 4 µg/mL
N=C(N)c1ccc(OCCC(CCOc2ccc(C(=N)N)cc2)c2ccccc2)cc1 (stereo not drawn) | – | – | BW25113 | – | – | > 200 µg/mL
CC1=NN(CNC(=O)c2ccccn2)C(=O)C1=NNn1c(-c2ccccc2)nc2ccccc2c1=O | broth dilution | – | – | 24 h | – | 52 µM
C/C(O)=C1\C(=O)C(CC(C)C)N(C(=O)C=Cc2ccccc2)C1=O (stereo not drawn) | – | K12 | K12 | – | – | > 200 µg/mL
CC(C)Oc1c(NC(=O)c2ccc(NC(=O)[C@H](CC(N)=O)NC(=O)c3ccc(CNC(=O)c4ccc(C#N)cc4)cc3)cc2)ccc(C(=O)Nc2ccc(C(=O)O)cc2)c1O | – | – | DSM1116 | – | – | > 64 µg/mL
c1ccc2c(-c3nc4ccccc4[nH]3)c3ccccc3cc2c1 | broth dilution | – | ATCC25922 | – | – | 64 µg/mL
N=C(N)c1ccc(OCCCCCCCCCCCOc2ccc(C(=N)N)cc2)cc1 | – | – | BW25113 | – | – | 50 µg/mL
CC(C)Oc1c(NC(=O)c2ccc(NC(=O)[C@H](CC(N)=O)NC(=O)c3ccc(NC(=O)c4ccc([N+](=O)[O-])c(OC(C)C)c4O)cc3)cc2)ccc(C(=O)Nc2ccc(C(=O)O)cc2)c1O | – | – | DSM1116 | – | – | > 64 µg/mL
O=[N+]([O-])c1ccc(-c2nc3cc(Cl)ccc3[nH]2)o1 | broth dilution | – | ATTC25922 | – | – | 8 µg/mL
N=C(N)c1ccc(OCc2ccccc2COc2ccc(C(=N)N)cc2)cc1 | broth dilution | – | BW25113 | – | – | > 200 µg/mL
C=CCn1c(-c2ccc(Cl)c(Cl)c2)nc2ccccc21 | broth dilution | – | ATCC25922 | – | – | 64 µg/mL
COc1ccc(NCc2ccc(Oc3ccccn3)cc2)cc1 | – | – | – | – | – | > 25 µg/mL

SMILES | method | cells | strain | time | pH | MIC
Cc1ccc2nc(-c3ccc(N(C)C)cc3)[nH]c2c1 | broth dilution | – | ATCC25922 | – | – | 64 µg/mL
CC1=NN(CNC(=O)c2ccccc2)C(=O)C1=NNn1c(-c2ccccc2)nc2ccccc2c1=O | broth dilution | – | – | 24 h | – | 51.9 µM
CC(C)Oc1c(NC(=O)c2ccc(NC(=O)[C@H](CC(N)=O)NC(=O)c3ccc(NC(=O)c4ccc(S(C)(=O)=O)cc4)cc3)cc2)ccc(C(=O)Nc2ccc(C(=O)O)cc2)c1O | – | – | DSM1116 | – | – | 2 µg/mL
C=CCOc1c(C)c(O)c(C(=O)/C=C/c2ccccc2)c(OC)c1C | broth dilution | – | ATCC25922 | – | – | 5000 µg/mL
N=C(N)c1ccc(OCc2ccc(Br)cc2COc2ccc(C(=N)N)cc2)cc1 | broth dilution | – | W3110 | – | – | 200 µg/mL
O=C(Nc1ccc2c(c1)OC(F)(F)O2)Nc1ccc(Cl)c(C(F)(F)F)c1 | – | – | CFT073 | – | – | > 100 µM
COc1c(C(=O)Nc2ccc(C(=O)O)cc2)ccc2nc(-c3cc(NC(=O)C(CC(N)=O)NC(=O)c4ccc(NC(=O)c5ccc(C#N)cc5)cc4)cn3C)[nH]c12 (stereo not drawn) | – | – | DSM1116 | – | – | > 64 µg/mL
Cc1ccc2nc(-c3c(F)cccc3Cl)[nH]c2c1 | broth dilution | – | ATCC25922 | – | – | 128 µg/mL
CCCCCCCC(=O)Oc1c(C)c(O)c(C(=O)/C=C/c2ccccc2)c(OC)c1C | broth dilution | – | ATCC25922 | – | – | 5000 µg/mL
Cn1c(SCc2ccc(Cl)cc2)nnc1-c1cncc(C#Cc2ccccc2)c1 | – | – | – | – | – | ≥ 20 µg/mL
O=C(O)c1cn(C2CC2)c2cc(N3CCNCC3)c(F)cc2c1=O | broth dilution | – | ATCC10536 | 18 h | – | ≤ 1 µg/mL
Fc1cccc(Cl)c1-c1nc2ccccc2[nH]1 | broth dilution | – | ATCC25922 | – | – | 64 µg/mL
NC1CCCCc2c1[nH]c1ccc(Br)cc21 (stereo not drawn) | broth dilution | – | ATCC25922 | – | – | 16 µg/mL
CNC(C)C1CCC(N)C(OC2C(N)CC(N)C(OC3OCC(C)(O)C(NC)C3O)C2O)O1 (stereo not drawn) | broth dilution | K12 | K12 | – | pH 7 | 0.25 µg/mL
CC(C)Oc1c(NC(=O)c2ccc(NC(=O)[C@H](CC(N)=O)NC(=O)c3ccc(NC(=O)c4cccc([N+](=O)[O-])c4)cc3)cc2)ccc(C(=O)Nc2ccc(C(=O)O)cc2)c1O | – | – | DSM1116 | – | – | > 64 µg/mL
N=C(N)c1ccc(OCc2cccc(COc3ccc(C(=N)N)cc3)c2)cc1 | broth dilution | – | W3110 | – | – | 100 µg/mL
O=C(CCCCCC[P+](c1ccccc1)(c1ccccc1)c1ccccc1)Nc1cc(O)c(O)c(O)c1.[Br-] | broth dilution | – | ATCC25922 | 18 h | – | > 32 µg/mL
O=[N+]([O-])c1ccc(O)c2ncccc12 | broth dilution | – | ATCC35218 | – | – | 4 µg/mL
O=[N+]([O-])c1ccc(-c2nc3ccccc3[nH]2)cc1 | broth dilution | – | ATCC25922 | – | – | 128 µg/mL
CNc1cccc2cc(C(=O)NCc3ccc(C(=O)O)cc3)c(=O)[nH]c12 | broth dilution | – | ATCC25922 | – | – | > 64 µg/mL
Cc1ccc2nc(-c3ccco3)n(Cc3ccccc3)c2c1 | broth dilution | – | ATCC25922 | – | – | 128 µg/mL
O=C(CCCCCC[P+](c1ccccc1)(c1ccccc1)c1ccccc1)Nc1ccc(O)c(O)c1.[Br-] | broth dilution | – | ATCC25922 | 18 h | – | > 32 µg/mL
